Measured values published in paper PMC4065287 (Diabetes Therapy, 2014).
Several values for one entry are separate records, joined by “and”; a condition that tells them apart may be missing. Identical values can stand only once. Entries after “also recorded” stand apart in the source; their conditions may differ. Like-named read-outs stand apart in the source and are kept apart here.

Assays:
CD-1 mice [1] = conditions: 2-year study; cited from earlier work
SD rats = conditions: cited from earlier work
SGLT2 = conditions: cited from earlier work
[2] = cited from earlier work
[3] = test system: peripheral blood lymphocytes; conditions: up to 200 mg/kg per day for 1 month
[4] = test system: Salmonella typhimurium stains TA98, TA100, TA1535, and TA1537; conditions: maximum concentrations (≤5,000 μg/plate) with or without metabolic activation
[5] = Urinary exposure extrapolations from bridging studies; assay type: in vivo; conditions: mice, rats, and dogs
[6] = chronic toxicology studies; cited from earlier work
[7] = test system: liver, skeletal muscle, kidney, and adipose tissues; conditions: male ZDF rats vs vehicle
hormone receptors = conditions: cited from earlier work
CD-1 mice [8] = conditions: for carcinogenicity: oral gavage up to 24 months
[9] = test system: Chinese hamster ovary (CHO) cells
[10] = test system: Escherichia coli strain WP2 uvrA; conditions: maximum concentrations (≤5,000 μg/plate) with or without metabolic activation
[11] = test system: primary hepatocyte cultures; conditions: single oral dose up to 700 mg/kg
[12] = test system: more than 330 receptors, enzymes, ion channels, and transporters; conditions: cited from earlier work
in vivo = conditions: both, Sprague-Dawley, rat, plasma, po, 200 mg/kg per day
EJ-1 tumor xenografts = experiment: In vivo mouse xenograft study, EJ-1; parameters: species or system athymic nude mice
[13] = test system: bone marrow polychromatic erythrocytes
[14] = test system: human bladder transitional cell carcinoma (TCC) cell lines (T24, TCCSUP, UM-UC-3, J82, SW780, and EJ-1); experiment: In vitro cell proliferation of bladder TCC cell lines with test compounds; assay type: cell-based; conditions: 0.2, 2, 20 μg/mL, serum-free medium, 72 h
Procedure, shortened: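 Low-passage TCC lines (<6 months from thaw) were seeded at 20,000 or 40,000 cells/well in RPMI 1640 + 10% FBS. After 24 h adherence and 24 h serum-free, cells got medium-only vehicle or test compound (0.2, 2, 20 μg/mL) serum-free for 72 h. Controls were a return to 10% FBS and continuous serum. Percent confluence was imaged every 2 h to build growth curves.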

[15] = 2-year rodent carcinogenicity studies
[16] = human plasma after 10 mg MRHD of dapagliflozin; cited from earlier work
[17] = cited from earlier work; remark: listed apart in the source
[18] = human subjects, 10 mg dose; cited from earlier work
[19] = test system: TCC cell lines (T24, TCCSUP, UM-UC-3, J82, and SW780); experiment: In vitro cell proliferation of bladder TCC cell lines with increasing glucose; assay type: cell-based, human
Procedure, shortened: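 Five TCC lines seeded at 40,000 or 80,000 cells/well in RPMI 1640 with 10% FBS, glucose set to 11 (control), 25, 35 or 50 mM. Cells were incubated 145 h in the incubator with live-cell imaging. Percent confluence was read every 2 h and growth curves were built over 145 h.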

SMILES: Cc1ccc([C@@H]2O[C@H](CO)[C@@H](O)[C@H](O)[C@H]2O)cc1Cc1ccc(-c2ccc(F)cc2)s1 [canagliflozin]
- exposure multiple of clinical exposures (CD-1 mice [1]): 14 ×
- incidence of neoplasms or preneoplastic lesions (CD-1 mice [1]): did not increase the incidence
- exposure multiple with increased incidence of neoplasms of the adrenals (SD rats): ≥ 12 ×
- exposure multiple with increased incidence of neoplasms of the renal tubules (SD rats): ≥ 12 ×
- selectivity for SGLT2 than for SGLT1 (SGLT2): 200 ×

SMILES: CCOc1ccc(Cc2cc([C@@H]3O[C@H](CO)[C@@H](O)[C@H](O)[C@H]3O)ccc2Cl)cc1 [dapagliflozin, (2S,3R,4R,5S,6R)-2-[4-chloro-3-(4-ethoxybenzyl)phenyl]-6-(hydroxymethyl)tetrahydro-2H-pyran-3,4,5-triol]
- oral bioavailability [2]: good
- volume of distribution [2]: high
- AUC multiple of MRHD [3]: ≤ 2,602 × MRHD
- C max multiple of MRHD [3]: ≤ 544 × MRHD
- clastogenicity in peripheral blood lymphocytes [3]: no evidence of clastogenicity
- bacterial reverse-mutation assay [4]: negative
- extrapolated urinary concentrations relative to humans [5]: > 700 ×
- levels of urinary glucose [6]: 400 to 500 mM
- probe sets showing significant changes [7]: less than 1%
- binding to hormone receptors (hormone receptors): did not bind
- exposure (AUC) multiple relative to human AUC at 10 mg (CD-1 mice [8]; females 2 mg/kg per day): ~11 ×
- exposure (AUC) multiple relative to human AUC at 10 mg (CD-1 mice [8]; females 10 mg/kg per day): ~52 ×
- exposure (AUC) multiple relative to human AUC at 10 mg (CD-1 mice [8]; females 20 mg/kg per day): ~105 ×
- carcinogenicity (CD-1 mice [8]; females, doses ≤20 mg/kg per day): not carcinogenic
- incidence of background tumors or time to onset (CD-1 mice [8]; lymphoreticular, uterus and cervix, lung, liver neoplasms): did not increase the incidence
- urinary bladder hyperplasia versus control (CD-1 mice [8]; male mice): did not increase urinary bladder hyperplasia
- exposure (AUC) multiple relative to human AUC at 10 mg (CD-1 mice [8]; males 5 mg/kg per day): approximately 4 ×
- exposure (AUC) multiple relative to human AUC at 10 mg (CD-1 mice [8]; males 15 mg/kg per day): ~14 ×
- exposure (AUC) multiple relative to human AUC at 10 mg (CD-1 mice [8]; males 40 mg/kg per day): ~72 ×
- carcinogenicity (CD-1 mice [8]; males, doses ≤40 mg/kg per day): not carcinogenic
- level that produced cytogenetic alterations in vitro [9]: 100 µg/mL
- chromosomal aberration induction ([9]; absence of S9 stimulation): negative
- clastogenic concentrations relative to total C max in humans with MRHD 10 mg ([9]; with metabolic stimulation): ≥ 735 times
- bacterial reverse-mutation assay [10]: negative
- unscheduled DNA synthesis [11]: did not induce an increase
- off-target interactions [12]: no off-target interactions
- Cmax (in vivo): 63 to 74 µg/mL
- body weight of treated animals (EJ-1 tumor xenografts; EJ-1 and UM-UC-3 xenograft mice): no effect
- exposure multiple of human clinical exposures (EJ-1 tumor xenografts; EJ-1 and UM-UC-3 xenograft mice, parent): up to 75 ×
- growth of tumor xenografts (EJ-1 tumor xenografts; mouse, in vivo): no effect; also recorded: similar
- bone marrow micronucleus genotoxicity ([13]; 2 weeks, up to 250 mg/kg per day): not genotoxic
- bone marrow micronucleus genotoxicity ([13]; 3 days, up to 700 mg/kg per day): not genotoxic
- proliferative or hyperplastic changes of the urinary bladder (Beagle dogs; 1 year): did not show dapagliflozin-related proliferative or hyperplastic changes
- exposure multiple of human clinical exposure (Beagle dogs; 1 year, supratherapeutic doses): > 3,300 × and > 3,000 ×
- urinary glucose excretion (Beagle dogs; treated dogs (control 5–13 mg per day)): 8,711–32,200 mg per day
- in vitro TCC proliferation [14]: did not affect
- levels of urinary glucose [15]: ~200 mM
- selectivity for SGLT2 than for SGLT1 (SGLT2): 1,200 ×
- carcinogenicity (Harlan SD rats; doses up to 10 mg/kg per day): not carcinogenic
- exposure (AUC) multiple relative to human AUC at 10 mg (Harlan SD rats; females 0.5 mg/kg per day): ~9 ×
- exposure (AUC) multiple relative to human AUC at 10 mg (Harlan SD rats; females 2 mg/kg per day): ~34 ×
- microscopic changes in the kidney (Harlan SD rats; males only): exacerbation in severity of CPN and increased incidence and severity of minimal to marked atypical hyperplasia of renal cortical tubules
- neoplasms affecting the renal tubules, adrenal gland, or testicular Leydig cells (Harlan SD rats; rat, in vivo): no dapagliflozin-related neoplasms
- tumors or preneoplastic lesions in the urinary bladder (Harlan SD rats; rat, in vivo): no indications of any dapagliflozin-related tumors or preneoplastic lesions
- maximum observed plasma concentration (C max) [16]: 0.136 µg/mL
- overall incidence of malignancies and unspecified tumors ([17]; July 15, 2011 cutoff (control 1.4%)): 1.5%
- urinary bladder tumors, incidence rate ([17]; dapagliflozin groups (placebo 0.03)): 0.15
- urinary bladder tumors, number of cases ([17]; dapagliflozin groups (placebo 1)): 9
- bladder cancer cases, percent of patients ([17]; of 5,501 patients, July 15, 2011 cutoff): 0.16%
- urinary glucose, mean [18]: 166 mM

SMILES: OC[C@H]1OC(O)[C@H](O)[C@@H](O)[C@@H]1O (some centres unmarked) [glucose]
- reduction of growth ([19]; J82, 25 mM): 37%
- growth ([19]; SW780, 25 mM): did not substantially alter
- growth ([19]; T24, 25 mM): did not substantially alter
- reduction of growth ([19]; T24, 35 mM): 83%
- reduction of growth ([19]; TCCSUP, 25 mM): 42%
- reduction of growth ([19]; UM-UC-3, 25 mM): 73%
- growth ([19]; all cell lines at 35 mM and 50 mM, except T24 at 35 mM): completely inhibited
